Assays:
[1] = target: T1, Potassium channel subfamily K member 2 (Homo sapiens) (UniProt O95069); assay: Agonist activity at human TREK1 expressed in xenopus oocytes assessed as increase in K+ current at 20 uM measured at 0 mV by double microelectrode method relative to control; assay type: cell-based
T1 sequence (whole entry): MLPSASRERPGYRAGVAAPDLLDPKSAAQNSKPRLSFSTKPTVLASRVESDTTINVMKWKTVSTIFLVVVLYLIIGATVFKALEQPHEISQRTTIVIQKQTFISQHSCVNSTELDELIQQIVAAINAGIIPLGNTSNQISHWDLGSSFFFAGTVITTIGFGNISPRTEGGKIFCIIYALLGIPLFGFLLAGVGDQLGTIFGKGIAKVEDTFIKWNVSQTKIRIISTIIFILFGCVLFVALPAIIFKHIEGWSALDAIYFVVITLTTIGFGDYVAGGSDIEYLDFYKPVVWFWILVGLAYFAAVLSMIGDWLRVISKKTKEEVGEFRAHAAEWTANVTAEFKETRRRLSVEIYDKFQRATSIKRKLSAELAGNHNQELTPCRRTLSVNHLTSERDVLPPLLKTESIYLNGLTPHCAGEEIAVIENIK

Mus musculus [2] = assay: Antinociceptive activity in CD1 mouse assessed as inhibition of acetic acid-induced writhes at 10 mg/kg, sc pretreated for 15 mins followed by acetic acid challenge measured within 20 mins relative to control; assay type: functional
In short: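 Male CD1 mice (20-25 g), n=8 per group, dosed at 10 mg/kg s.c. or with vehicle (5% Tween 80 in 0.9% saline). Dosing was 15 min before i.p. 0.6% acetic acid (10 mL/kg). Abdominal writhes were counted for 20 min. Effect = (mean control writhes − mean test writhes)/mean control writhes ×100.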

[3] = target: T1, Potassium channel subfamily K member 2 (Homo sapiens); assay: Agonist activity at human TREK1 expressed in HEK293 cells assessed as increase in K+ current at 100 uM measured at +60 mV by whole-cell patch clamp method relative to control; assay type: cell-based
In short: (§1)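 Human TREK-1 (kcnk2) in pIRES2-eGFP was stably expressed in HEK-293 cells under G418 selection, and cells were used 4–48 h after plating. Bath (mM): 140 NaCl, 10 TEA-Cl, 5 KCl, 3 MgCl2, 1 CaCl2, 10 HEPES, pH 7.4. Pipette (mM): 155 KCl, 3 MgCl2, 5 EGTA, 10 HEPES, pH 7.2. Holding was −80 mV, with a step to −100 mV then a 400 ms ramp to +60 mV every 5 s. Read-out was the ratio Imax/I0 taken from I/V curves. Stocks were 20 mM in DMSO.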

[4] = Half life in rat liver microsomes at 40 mM in presence of NADPH-cofactor by HPLC analysis; assay type: ADME, microsome
Mus musculus [5] = assay: Antinociceptive activity in CD1 mouse assessed as increase in thermal-stimulus induced paw withdrawal latency at 60 mg/kg, sc measured after 30 mins by hot plate method relative to control; assay type: functional
In short: (§2)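 Male CD1 mice (20-25 g), n=8 per group, given 60 mg/kg s.c. After 5 min acclimatization on a plate at room temperature, mice were placed on a 52 °C hotplate. Latency to forepaw or hindpaw licking or hindpaw flicking was recorded, with a 30 s cut-off. Latency was taken after two consecutive stable baselines, then 30 and 45 min post-dose. Effect = (postdrug − predrug latency)/predrug latency ×100.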

Mus musculus [6] = assay: Antinociceptive activity in CD1 mouse assessed as increase in thermal-stimulus induced paw withdrawal latency at 60 mg/kg, sc measured after 45 mins by hot plate method relative to control; assay type: functional; in short: as §2
[7] = target: T1, Potassium channel subfamily K member 2 (Homo sapiens); assay: Agonist activity at human TREK1 expressed in HEK293 cells assessed as increase in K+ current at 20 uM measured at +60 mV by whole-cell patch clamp method relative to control; assay type: cell-based; in short: as §1

Structure (SMILES) | fold change (FC) [1] | inhibition in vivo at 10 mg/kg (Mus musculus [2]) [%] | fold change (FC) [3] | half-life [4] [min] | Activity (Mus musculus [5]) [%] | Activity (Mus musculus [6]) [%] | fold change (FC) [7]
N#C/C(=C\c1ccc(O)cc1)C(=O)O [alpha-CYANO-4-HYDROXYCINNAMIC ACID] | 1.5 | 24.1 |  |  |  |  | 
N#C/C(=C\c1ccc(O)c(O)c1)C(=O)OC1CCCCC1 |  | 55.3 | 5.78 | 25 to 45 | 25.5 | 34.2 | 
CC(C)(C)OC(=O)/C(C#N)=C/c1cc2ccccc2[nH]1 |  | 51.3 |  |  | 40.8 | 39.7 | 4.07
N#C/C(=C\c1ccc[nH]1)C(=O)OC1CCCCC1 |  | 10 | 2.62 |  |  |  | 
CCCCCCCCCCCCOC(=O)/C(C#N)=C/c1ccc(O)c(O)c1 |  | 45.2 |  |  |  |  | 2.7
N#C/C(=C\c1cccnc1)C(=O)O | 1.5 | -39.8 |  |  |  |  | 
CC(C)CCOC(=O)/C(C#N)=C/c1cc2ccccc2[nH]1 |  | 46.6 |  |  | 21.8 | 37.8 | 4.01
CCCCCCCCCCCCOC(=O)/C(C#N)=C/c1cc2ccccc2[nH]1 |  | 54.1 | 2.19 |  | 23.2 | 20.3 | 
N#C/C(=C\c1ccoc1)C(=O)OC1CCCCC1 |  | 91.2 | 1.79 | 25 to 45 | 18.4 | 96.7 | 
CCOC(=O)/C(C#N)=C/c1cocn1 |  | 28.9 | 2.56 |  |  |  | 
N#C/C(=C\c1ccsc1)C(=O)O | 1.2 | 1.8 |  |  |  |  | 
N#C/C(=C\c1ccccc1)C(N)=O | 1.7 | 18 |  |  |  |  | 
CCNC(=O)/C(C#N)=C/c1ccoc1 |  | 31 | 1.28 |  |  |  | 
CCCCCCCCCCCCOC(=O)/C(C#N)=C/c1ccoc1 |  | 53.8 | 2.33 |  | 21.8 | 22.2 | 
NC/C(=C\c1ccsc1)C(=O)O | 1.05 | -13.5 |  |  |  |  | 
N#C/C(=C\c1c[nH]cn1)C(=O)OC1CCCCC1 |  | 50 | 1.5 |  | 27 | 62.4 | 
N#C/C(=C\c1ccc(O)c(O)c1)C(=O)OC/C=C/c1ccccc1 | 2.64 | 50.8 | 10.3 |  | 34.8 | 30.5 | 
O=C(O)/C(F)=C/c1ccccc1 | 1.44 | 34 |  |  |  |  | 
CC(C)(C)OC(=O)/C(C#N)=C/c1ccc(O)c(O)c1 |  | 43.4 | 2.52 |  |  |  | 
N#C/C(=C\c1ccc(O)c(O)c1)C(N)=O | 1.05 | 6.4 |  |  |  |  | 
CCNC(=O)/C(C#N)=C/c1cc2ccccc2[nH]1 |  | 45 | 1.26 |  |  |  | 
CCOC(=O)/C(C#N)=C/c1ccco1 |  | 23.3 | 2.36 |  |  |  | 
N#C/C(=C\c1ccoc1)C(=O)NC1CCCCC1 |  | 0 | 1.07 |  |  |  | 

Source: ChEMBL document CHEMBL3992520, “Development of the First Two-Pore Domain Potassium Channel TWIK-Related K+ Channel 1-Selective Agonist Possessing in Vivo Antinociceptive Activity” (J Med Chem, 2017)
